Reference: ChEMBL document CHEMBL1132456 (J Med Chem, 1999)

Columns and labels:
[1] = target: Human immunodeficiency virus type 1 reverse transcriptase (Human immunodeficiency virus 1, UniProt Q72547, Y181I); experiment: In vitro inhibitory activity against HIV-1 mutant Reverse transcriptase containing the single amino acid substitution Y181I
Method in brief: (§1)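 Template poly(rA):oligo(dT) (0.3 μM 3'-OH ends) with 10 μM [3H]dTTP, incubated at 37 °C. Acid-precipitable counts taken on filters. Inhibitor spanned 0.2–5 Ki. Ki came from Lineweaver–Burk and Dixon plots, triplicate runs.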

[2] = The compound was tested for cytotoxicity against NSO murine cell line.; format: cell-based; details: mouse, NSO cells; read-out: TC50 (the source's name)
Method in brief: (§2)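 Cells seeded in 96-well plates: human PHA-stimulated lymphocytes 20 000, 3T3 10 000, NSO 3 000, Daudi 300 per well. Graded compound concentrations added 12 h after plating; 48 h exposure. MTT (5 mg/mL stock) added for 2 h at 37 °C, then SDS/DMF extraction buffer overnight. OD read at 570 nm, blank subtracted, reported as OD × 1000.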

[3] = The compound was tested for cytotoxicity against Human Lymphocytes; details: read-out: TC50 (the source's name); method in brief: as §2
[4] = target: Human immunodeficiency virus type 1 reverse transcriptase (Human immunodeficiency virus 1, UniProt Q72547, L100I); experiment: In vitro inhibitory activity against HIV-1 mutant Reverse transcriptase containing the single amino acid substitution L100I; method in brief: as §1
[5] = target: Human immunodeficiency virus type 1 reverse transcriptase (Human immunodeficiency virus 1, UniProt Q72547); experiment: In vitro inhibitory activity against HIV-1 wild type reverse transcriptase (RT)
[6] = target: Human immunodeficiency virus type 1 reverse transcriptase (Human immunodeficiency virus 1, UniProt Q72547, Y188L); experiment: In vitro inhibitory activity against HIV-1 mutant Reverse transcriptase containing the single amino acid substitution Y188L; method in brief: as §1
[7] = target: Human immunodeficiency virus type 1 reverse transcriptase (Human immunodeficiency virus 1, UniProt Q72547, K103N); experiment: In vitro inhibitory activity against HIV-1 mutant Reverse transcriptase containing the single amino acid substitution K103N; method in brief: as §1
[8] = target: Human immunodeficiency virus type 1 reverse transcriptase (Human immunodeficiency virus 1, UniProt Q72547, V106A); experiment: In vitro inhibitory activity against HIV-1 mutant Reverse transcriptase containing the single amino acid substitution V106A; method in brief: as §1
[9] = The compound was tested for cytotoxicity against 3T3 fibroblast murine cell line.; format: cell-based; details: mouse, NIH3T3 fibroblast cells; read-out: TC50 (the source's name); method in brief: as §2
[10] = test system: Human immunodeficiency virus 3; experiment: (§3) The compound was tested for inhibition against HIV-III B from C8 166 cell lines; format: functional, organism-based; details: Human immunodeficiency virus 1, IIIB, C8166
Method in brief: (§4)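 C8166 cells at 90 × 10³ cells/mL infected with 100 TCID₅₀ HIV with or without compound for 2 h at 37 °C. Cells washed, replated at 35 × 10³ cells/200 μL, and kept 5 days with drug. Cytopathic protection and toxicity both read by MTT (OD 490/650 nm). EC₅₀ and IC₅₀ from median effect equation; SI = IC₅₀/EC₅₀.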

[11] = test system: Human immunodeficiency virus 1; experiment: (§5) The compound was tested for inhibition against HIV-1 from CEM-SS cell lines; format: functional, organism-based; details: Human immunodeficiency virus 1, CEM-SS
Method in brief: (§6)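 Testing by the NCI AIDS Antiviral Screening Program: protection of HIV-1-infected CEM-SS T4 lymphocytes from cell death, run alongside an AZT control. EC₅₀ is the concentration giving 50% survival of infected cells relative to uninfected untreated controls. IC₅₀ is the concentration giving 50% survival of uninfected cells. SI = IC₅₀/EC₅₀.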

[12] = The compound was tested for cytotoxicity against Daudi human cell line.; format: cell-based; details: Daudi cells, read-out: TC50 (the source's name); method in brief: as §2
[13] = […] index values calculated at 50% viral activity using mutually exclusive forms of equation.
Method in brief: (§7)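 Chou–Talalay multiple drug effect analysis of compound combined with AZT in acutely HIV-infected C8166 cells. Combination index computed at 50% effect under the mutually exclusive or mutually nonexclusive assumption.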

[14] = […] index values calculated at 50% viral activity using mutually nonexclusive forms of equation.; method in brief: as §7
[15] = test system: Human immunodeficiency virus 3; experiment: The compound was tested in presence of AZT for Anti-viral of compound in C8166 cells infected with HIV-IIIB; format: functional, organism-based; details: Human immunodeficiency virus 1, IIIB
Method in brief: (§8)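 C8166 cells at 90 × 10³ cells/mL exposed to 100 TCID₅₀ HIV with or without drug (alone, or together with AZT) for 2 h at 37 °C, 5% CO₂. Cells then washed and replated at 35 × 10³ cells/200 μL and cultured 5 days with the same drug levels. Protection from cytopathic effect read by MTT at 490/650 nm; EC₅₀ from median effect equation.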

[16] = test system: Human immunodeficiency virus 3; experiment: The compound was tested for Anti-viral activity of compound alone in C8166 cells infected with HIV-IIIB; format: functional, organism-based; details: Human immunodeficiency virus 1, IIIB; method in brief: as §8
[17] = test system: Human immunodeficiency virus 3; experiment: The compound was tested for Anti-viral activity of AZT with compound in C8166 cells infected with HIV-IIIB; format: functional, organism-based; details: Human immunodeficiency virus 1, IIIB; method in brief: as §8
[18] = test system: CEM-SS; experiment: The compound was tested for inhibition against HIV-1 from CEM-SS cell lines.; format: functional, cell-based; details: Homo sapiens; method in brief: as §6
[19] = test system: C8166; experiment: The compound was tested for inhibition against HIV-III B from C8 166 cell lines.; format: functional, cell-based; details: Homo sapiens; method in brief: as §4
[20] = test system: Human immunodeficiency virus 3; experiment: The compound was tested in presence of AZT for Anti-viral activity of compound in C8166 cells infected with HIV-IIIB; format: functional, organism-based; details: Human immunodeficiency virus 1, IIIB; method in brief: as §8
[21] = test system: C8166; experiment: as §3; format: functional, cell-based; details: Homo sapiens; method in brief: as §4
[22] = test system: CEM-SS; experiment: as §5; format: functional, cell-based; details: Homo sapiens; method in brief: as §6
[23] = The compound was tested for cytotoxicity against NSO murine cell lines.; format: cell-based; details: mouse, NSO cells; read-out: TC50 (the source's name); method in brief: as §2

Row | SMILES | Ki [1] [µM] | CC50 [2] [µM] | CC50 [3] [µM] | Ki [4] [µM] | Ki [5] [µM] | Ki [6] [µM] | Ki [7] [µM] | Ki [8] [µM] | CC50 [9] [µM] | IC50 [10] [µM] | CC50 [12] [µM] | EC50 [18] [µM] | IC50 [18] [µM] | EC50 [19] [µM] | IC50 [19] [µM] | other results
1 | CCC1(c2cccc(OC)c2)Oc2ccccc2-n2cccc2C1=O (stereo not given) | > 10 | 230 | 200 | 0.011 | 0.06 | > 10 | 0.022 | 0.01 | 210 | 7 | 280 | – | – | – | – | EC50 [11]: 0.04 µM; IC50 [11]: 0.2 µM
2 | CCC1(c2cccc(C)c2)Oc2ccccc2-n2cccc2C1=O (stereo not given) | 4 | > 1000 | > 1000 | 0.1 | 0.07 | 1.9 | 1.1 | 0.25 | > 1000 | 52 | > 1000 | – | – | – | – | CI [13]: 0.04; CI [14]: 0.04; EC50 [15]: 0.011 µM; EC50 [16]: 0.425 µM; EC50 [17]: 0.00325 µM; EC50 [11]: 0.35 µM; IC50 [11]: 119 µM
3 | CCC1(c2cccs2)Oc2ccccc2-n2cccc2C1=O (stereo not given) | 0.97 | – | – | 0.07 | 0.03 | 0.3 | 0.4 | 0.11 | – | – | – | 0.115 | 11 | – | – | –
4 | CCC1(c2ccccc2)Oc2cccnc2-n2cccc2C1=O (stereo not given) | 4 | 14 | 13 | 0.04 | 0.022 | 1.5 | 0.3 | 0.07 | 10 | – | 13 | 0.069 | 3.9 | 0.054 | 6 | CI [13]: 0.302; CI [14]: 0.303; EC50 [16]: 0.054 µM; EC50 [20]: 0.017 µM; EC50 [17]: 0.00317 µM
5 | CCC1(c2cccs2)Oc2cccnc2-n2cccc2C1=O (stereo not given) | 0.43 | 26 | 30 | 0.09 | 0.093 | 0.475 | 0.045 | 0.09 | 35 | – | 29 | 0.15 | > 2 | – | 20.5 | –
6 | CCC1(c2cccc(C)c2)Oc2cccnc2-n2cccc2C1=O (stereo not given) | 1.2 | 410 | 400 | 0.044 | 0.021 | 1.5 | 0.03 | 0.4 | 400 | – | 380 | 0.027 | > 2 | 0.27 | 7.2 | –
7 | CCC1(c2cccc(F)c2)Oc2ccccc2-n2cccc2C1=O (stereo not given) | 4 | 720 | 720 | 0.16 | 0.1 | 1.5 | 0.07 | 0.4 | 710 | – | 720 | – | – | – | – | EC50 [21]: 1.1 µM; IC50 [21]: 13.8 µM; EC50 [22]: 0.072 µM; IC50 [22]: 2 µM
8 | CCC1(c2ccc(C)cc2)Oc2ccccc2-n2cccc2C1=O (stereo not given) | – | – | – | – | 0.97 | – | – | – | – | – | – | – | – | – | – | –
9 | CCC1(c2ccccc2)Oc2ccccc2-n2cccc2C1=O (stereo not given) | > 10 | – | 32 | 0.75 | 0.19 | > 10 | 7.7 | 3.9 | 33 | – | 26 | 0.47 | – | 0.8 | 10 | CC50 [23]: 24 µM
10 | CCC1(c2cc(F)cc(F)c2)Oc2ccccc2-n2cccc2C1=O (stereo not given) | 6.8 | – | – | 1.7 | 1.5 | > 10 | 2.7 | 3 | – | 17.1 | – | – | – | – | – | –
